Thrombin inh = inhibitors of human thrombin; AID 1046; alpha-thrombin, Boc-VPR-AMC fluorogenic substrate cleavage; actives 0.26% (n = 220,000); inhibition, % at 5 µM;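 active means inhibition at or above 40%; inactive means inhibition below 40%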;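 further: 0% = enzyme with no compound and 100% = wells without enzyme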
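Material: human alpha-thrombin protein; Also added: Boc-VPR-AMC substrate, 15 µM final; Timing: enzyme reaction carried out at room temperature; Signal: fluorescence, ex 355 nm, em 460 nm; Measure: % inhibition of thrombin; Controls: enzyme without compound as high, wells lacking enzyme as low.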
FXIIa inh 1536 = inhibitors of human coagulation factor XIIa; purified FXIIa, Boc-QGR-AMC fluorogenic substrate, 2 h; inhibition, % at 5 µM; actives 0.3% (n = 220,000); AID 800; in the data active means inhibition above about 40%;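 further: 0% = enzyme with no compound and 100% = blank without enzyme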
Target sequence (P00748 20-372 limits assumed): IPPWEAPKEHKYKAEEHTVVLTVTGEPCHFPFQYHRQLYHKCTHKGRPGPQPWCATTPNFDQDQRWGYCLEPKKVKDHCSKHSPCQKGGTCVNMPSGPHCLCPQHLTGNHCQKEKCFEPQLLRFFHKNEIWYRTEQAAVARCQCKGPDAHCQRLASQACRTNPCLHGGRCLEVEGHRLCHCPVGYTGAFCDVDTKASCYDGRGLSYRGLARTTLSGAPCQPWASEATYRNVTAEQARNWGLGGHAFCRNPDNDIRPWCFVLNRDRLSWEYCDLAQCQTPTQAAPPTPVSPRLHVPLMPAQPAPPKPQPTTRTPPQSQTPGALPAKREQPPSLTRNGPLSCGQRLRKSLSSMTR
Target sequence (P00748 373-615 limits assumed): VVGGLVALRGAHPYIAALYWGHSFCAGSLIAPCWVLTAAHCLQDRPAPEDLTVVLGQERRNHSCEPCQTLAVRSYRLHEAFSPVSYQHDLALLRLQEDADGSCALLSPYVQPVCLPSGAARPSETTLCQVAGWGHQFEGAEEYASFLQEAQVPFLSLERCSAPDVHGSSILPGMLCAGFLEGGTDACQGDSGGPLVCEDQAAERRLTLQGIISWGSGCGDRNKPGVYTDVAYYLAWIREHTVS
Calpain2 inh = inhibitors of pig calpain II; purified calpain II, fluorogenic peptide substrate, 30 min; inhibition, % at 16 µM; actives 0.37% (n = 220,000);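 active means inhibition above about 50%, limit read from the data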
hK5 inh = blocks human kallikrein 5 protease activity | actives 0.59% (n = 210,000) | AID 873 | Q9Y337 | recombinant hK5, fluorogenic AMC substrate cleavage | inhibition, % at 5 µM;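 active means inhibition of 40% or more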;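 further: 0% = enzyme controls without compound and 100% = no-enzyme blanks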
FXIa inh 1536 = factor XIa (human) inhibition. purified FXIa, Boc-Glu-Ala-Arg-AMC fluorogenic substrate. inhibition, % at 5 µM. actives 0.14% (n = 220,000). AID 798;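 active means inhibition of at least 40%; inactive means inhibition below 40%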;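 further: fluorescence of freed AMC excited at 355 nm; 0% = enzyme without compound and 100% = no enzyme blank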
Starred values were filed as active, the others as inactive; x = not tested or not shown. Compounds with a hit are over-represented: about 1.4% of the library has one in this group of screens.

SMILES | Thrombin inh | FXIIa inh 1536 | Calpain2 inh | hK5 inh | FXIa inh 1536
N=C1C=CC=C2C1=NC1(CCCCC1)N2O | 104.0* | 11.9 | 2.9 | 98.2* | 32.4
Cc1cc(C)c2[nH]c(=O)c(CN(Cc3nnnn3C3CCCC3)C3CCCCC3)cc2c1 | 3.1 | -5.0 | -27.0 | 41.7* | -2.2
CN(NC(=O)c1ccccc1F)c1ccc([N+](=O)[O-])cn1 | -4.5 | 8.4 | 28.3 | 3.3 | 3.9
CCC(=O)Nc1cccc(-c2nc3ccccc3c(=O)o2)c1 | 5.8 | 17.9 | 6.4 | 47.4* | 13.0
COc1cc(-n2c(=O)c3ccccc3n(CC(=O)c3ccc(F)cc3)c2=O)cc(OC)c1OC | -9.6 | 9.4 | 1.2 | 0.3 | 0.5
Cc1ccc(OCC(=O)N2CCN(C(=O)CCC3CCCC3)CC2)cc1 | -1.8 | 11.3 | 5.4 | 17.6 | 5.4
CCc1nnc(NS(=O)(=O)c2ccc(N3C(=O)c4ccc(C(=O)O)cc4C3=O)cc2)s1 | 0.6 | 4.5 | -6.7 | -7.7 | -1.3
CCOC(=O)N1CCC(Nc2ccc(N3C(=O)C4CCCCC4C3=O)cc2[N+](=O)[O-])CC1 (stereo unspecified) | -3.4 | 3.5 | 98.2* | x | 1.9
C/C(=N/NC(=O)c1ccco1)c1cccnc1 | -2.0 | 8.7 | -18.4 | 2.6 | -0.3
COc1ccc(C(=O)c2oc3ccccc3c2N)cc1 | 0.3 | 8.6 | 0.0 | 7.4 | 8.0
O=C(CN1CCN(Cc2ccccc2F)C1=O)NC1CCCC1 | 1.6 | 8.3 | -25.2 | 1.4 | -5.3
O=C(Cn1ncc2c1-c1ccccc1OC2)Nc1ccc(Cl)cn1 | -2.2 | 27.0 | 16.6 | 52.1* | 4.2
Cc1cc(N/N=C/c2ccc3c(c2)OCO3)nc2ccccc12 | -1.4 | 2.2 | -27.0 | -0.3 | -0.5
CCNc1nc(NCC)nc(OCCNS(=O)(=O)c2cc(C)ccc2C)n1 | 33.7 | 0.4 | 12.9 | 52.6* | 20.3
O=C(CN(C(=O)c1ccccc1Cl)C1CCCCC1)Nc1ccc(Cl)c([N+](=O)[O-])c1 | 0.2 | 69.8* | -31.3 | 1.1 | 4.6
COc1ccc2oc(C(=O)c3ccccc3)c(N)c2c1 | 26.1 | 27.9 | 2.1 | 49.5* | 14.9
Cc1nnc(NC(=O)c2c(F)c(F)c(F)c(F)c2F)s1 | 16.9 | 49.7* | 4.3 | 33.0 | 10.8
C=CCn1c(SCC(=O)Nc2c(C)cccc2C)nnc1-c1ccncc1 | 0.1 | 1.5 | -13.9 | 7.4 | -2.7
C=CCn1c(CCC(O)COCCCCC)n[nH]c1=S (stereo unspecified) | 1.4 | 9.6 | -7.5 | 3.2 | 2.6
COC(=O)Cc1c(C)nc2nc(-c3ccc(Cl)cc3)[nH]n2c1=O | -5.3 | 4.5 | 12.0 | -2.7 | -6.7
COc1cc(C2C3C(=O)N(Cc4ccccc4)C(=O)C3ON2c2ccccc2)cc(OC)c1OC (stereo unspecified) | 4.6 | 10.7 | 44.4 | -10.3 | -2.1
CCCC(=O)n1nc(-c2cccnc2)nc1NCc1ccccc1 | 100.2* | 10.2 | -1.2 | 2.1 | -2.2
CCCCNC(=O)Nc1ccc(C2SCCS2)cc1 | 20.3 | 11.0 | 19.5 | 60.3* | 6.1
Cc1noc(NS(=O)(=O)c2ccc(NC(=O)c3ccc(N4C(=O)c5ccccc5C4=O)cc3)cc2)c1C | -0.6 | 7.7 | 82.5* | 0.0 | 1.3
Nc1nc(-c2ccc(Cl)cc2)nc(-c2ccc(Cl)cc2)n1 | -5.1 | 3.9 | -10.4 | -2.9 | -0.1
SMILES | Thrombin inh | FXIIa inh 1536 | Calpain2 inh | hK5 inh | FXIa inh 1536
O=c1[nH]c2cc3c(cc2cc1CN(Cc1nnnn1CC1CCCO1)C1CCCC1)OCO3 (stereo unspecified) | -0.1 | 10.1 | -36.0 | -3.4 | 5.0
Cc1nn(C(C)C(=O)NCCCc2ccccc2)c(=O)c2cc3occc3n12 (stereo unspecified) | -1.8 | 16.3 | 11.2 | -9.0 | 15.9
COC(=O)c1ccccc1NC(=O)Oc1ccc(C(C)C)cc1 | 20.9 | 12.6 | -27.3 | 52.4* | 8.7
O=C(Cc1ccccc1[N+](=O)[O-])Nc1ccccc1C(=O)N1CCCC1 | 8.7 | 85.1* | 3.5 | 18.9 | 31.2
CCOC(=O)CCNC(=O)N1CCCC(CNS(=O)(=O)c2cccs2)C1 (stereo unspecified) | 41.0* | 35.1 | 16.2 | 17.6 | 36.1
CC(=O)c1ccc(O)c(CSC2=NCCS2)c1 | 66.8* | 25.6 | 29.4 | 33.9 | 27.2
CCCCn1c(-c2c(Cl)c(C)nn2C)n[nH]c1=S | -4.7 | 1.6 | 21.1 | -14.3 | -6.5
NC(=O)C1(N2CCCCC2)CCN(C(=O)CSc2nc3ccccc3s2)CC1 | 26.3 | 11.5 | 22.4 | 59.5* | 8.7
